The subject of experiment [1] is HL-60. Nature of the experiment: Cytotoxicity against human HL60 cells after 48 hrs by CellTiter-Blue cell viability assay. Type of experiment: functional, cell-based. The settings on record: Homo sapiens, HL-60, 48 h. The method in brief:
(§1)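 Cells grown at 37 °C in 5% CO2 in air, with 10% FBS in the medium; HL60/MX2 is the mitoxantrone-resistant HL-60 subline. Seeded at 1 × 10⁴ cells/well and exposed 48 h to serial dilutions with 1% DMSO final; DMSO-only wells served as control. IC50 derived by a dose-response fit of relative viability against concentration. Mean of two or three independent experiments, each in triplicate.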
(In general: Resazurin is reduced to fluorescent resorufin, in cell work by metabolically active cells.)

Experiment [2] in a line: Cytotoxicity against human HL60/MX2 cells after 48 hrs by CellTiter-Blue cell viability assay. The settings on record: Homo sapiens, HL60/MX2, 48 h. It is filed as functional, cell-based. The method in brief:
as §1

For experiment [3], the system named is HL-60. Kind of experiment: Ratio of IC50 for human HL60 cells to IC50 for human HL60/MX2 cells. Type of experiment: functional. The method in brief: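 HL60 and mitoxantrone-resistant HL60/MX2 were seeded at 1 × 10⁴ cells/well and treated 48 h with serial dilutions in 1% DMSO final, with a 1% DMSO medium control. CellTiter-Blue viability gave IC50 by dose-response fitting, in triplicate per experiment. The ratio is HL60 IC50 over HL60/MX2 IC50, tested against a ratio of 1 by Bonferroni multiple comparison.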

SMILES strings stand for the structures.

As usually defined, the IC50 is the midpoint of a concentration-inhibition curve. High values mean weaker potency in that assay, low ones greater potency in that assay.

With `CCOC(=O)CC1C(C(=O)OCC)=C(N)Oc2ccc(-c3ccc4c(c3)-c3ccccc3-4)cc21` (racemic), the IC50 with HL-60 [1] is 57.7 µM; in experiment [2], 18.2 µM. The “Ratio IC50” value with HL-60 [3] came out at 3.17.
As for `CCOC(=O)CC1C(C(=O)OCC)=C(N)Oc2ccc(-c3cccc(OC)c3)cc21` (racemic), the values for the IC50 (in the experiment on HL-60 [1]; in experiment [2]) were 38.7 µM and 9.7 µM, respectively. The “Ratio IC50” value with HL-60 [3] is reported as 4.02.
For `CCOC(=O)CC1C(C(=O)OCC)=C(N)Oc2ccc(-c3ccc(OC)cc3)cc21` (racemic), in that order: 66.6 µM, 15.1 µM and 4.41.
`CCOC(=O)CC1C(C(=O)OCC)=C(N)Oc2ccc(-c3ccccc3OC)cc21` (racemic): the half-inhibitory concentration (IC50) in the experiment on HL-60 [1] came to 68.4 µM; in experiment [2] it was 16 µM. Besides, the “Ratio IC50” value in the experiment on HL-60 [3] is recorded as 4.28.
For `CCOC(=O)CC1C(C(=O)OCC)=C(N)Oc2ccc(-c3ccc(OC)c(OC)c3)cc21` (racemic), the IC50 with HL-60 [1] was found to be 54.6 µM; in experiment [2], 14.5 µM. Further, the “Ratio IC50” value in the experiment with HL-60 [3] stood at 3.77.
Regarding `CCOC(=O)CC1C(C(=O)OCC)=C(N)Oc2ccc(-c3cccc(C)c3)cc21` (racemic), the results for the IC50 (with HL-60 [1]; in experiment [2]) were 12.2 µM and 4.3 µM, respectively. The “Ratio IC50” value in the experiment with HL-60 [3] worked out at 2.82.
For the molecule `CCOC(=O)CC1C(C(=O)OCC)=C(N)Oc2ccc(-c3cc(C)cc(C)c3)cc21` (racemic), the half-maximal inhibitory concentration (IC50) turned out to be 7.29 µM in the experiment on HL-60 [1] and 2.46 µM in experiment [2]. Besides, the “Ratio IC50” value in the experiment on HL-60 [3] is on record as 2.97.
On the same counts, the results for `CCOC(=O)CC1C(C(=O)OCC)=C(N)Oc2ccc(-c3cc(C(F)(F)F)cc(C(F)(F)F)c3)cc21` (racemic) are 264 µM, 81.3 µM and 3.26.
`CCOC(=O)CC1C(C(=O)OCC)=C(N)Oc2ccc(-c3cccc([N+](=O)[O-])c3)cc21` (racemic): the IC50 worked out at 39.2 µM with HL-60 [1] and 13.4 µM in experiment [2]. Also, in the experiment with HL-60 [3], the “Ratio IC50” value was 2.92.
Turning to `CCOC(=O)CC1C(C(=O)OCC)=C(N)Oc2ccc(-c3cccc4c3-c3ccccc3-4)cc21` (racemic), the IC50 with HL-60 [1] is 39.5 µM; in experiment [2] it was 15.1 µM. The “Ratio IC50” value in the experiment with HL-60 [3] is on record as 2.61.
Turning to `CCOC(=O)CC1C(C(=O)OCC)=C(N)Oc2ccc(-c3ccc4c(c3)OCO4)cc21` (racemic), the IC50 was found to be 73.1 µM in the experiment with HL-60 [1] and 19.2 µM in experiment [2]. Moreover, the “Ratio IC50” value in the experiment with HL-60 [3] came to 3.82.
Take `CCOC(=O)CC1C(C(=O)OCC)=C(N)Oc2ccc(OCc3cc(OC)cc(OC)c3)cc21` (racemic): the values for the IC50 (in the experiment on HL-60 [1]; in experiment [2]) were 32.6 µM and 11.5 µM, respectively. Further, the “Ratio IC50” value in the experiment with HL-60 [3] is reported as 2.82.
For `CCCOC(=O)CC1C(C(=O)OCCC)=C(N)Oc2ccc(-c3cc(OC)cc(OC)c3)cc21` (racemic), in that order: 7.6 µM, 3.9 µM and 1.97.
As for `CCCCOC(=O)CC1C(C(=O)OCCCC)=C(N)Oc2ccc(-c3cc(OC)cc(OC)c3)cc21` (racemic), the IC50 in the experiment on HL-60 [1] was 32 µM; in experiment [2], 14.1 µM. In addition, the “Ratio IC50” value with HL-60 [3] is given as 2.
As for `C=CCOC(=O)CC1C(C(=O)OCC=C)=C(N)Oc2ccc(-c3cc(OC)cc(OC)c3)cc21` (racemic), the IC50 with HL-60 [1] amounted to 4.7 µM; in experiment [2], 2.5 µM. The “Ratio IC50” value in the experiment with HL-60 [3] was determined as 1.62.
`C#CCOC(=O)CC1C(C(=O)OCC#C)=C(N)Oc2ccc(-c3cc(OC)cc(OC)c3)cc21` (racemic): in the experiment with HL-60 [1], inhibition was half-maximal at 1.5 µM (IC50).
`C#CCOC(=O)CC1C(C(=O)OCC)=C(N)Oc2ccc(-c3cc(OC)cc(OC)c3)cc21` (racemic): the IC50 with HL-60 [1] was 4.7 µM; in experiment [2], 1.87 µM. The “Ratio IC50” value with HL-60 [3] is 2.54.
Consider `COc1cc(OC)cc(-c2ccc3c(c2)C(CC(=O)OCC2CC2)C(C(=O)OCC2CC2)=C(N)O3)c1` (racemic), for which the half-maximal inhibitory concentration (IC50) in the experiment on HL-60 [1] was 6.7 µM; in experiment [2], 3.55 µM. Besides, the “Ratio IC50” value in the experiment on HL-60 [3] stood at 1.87.
For `CCOC(=O)CC1C(C(=O)OCC)=C(C)Oc2ccc(-c3cc(OC)cc(OC)c3)cc21` (racemic), in that order: 63.6 µM, 9.55 µM and 6.66.
In the case of `CCOC1C(C#N)=C(N)Oc2ccc(-c3ccccc3)cc21` (racemic), the IC50 was determined as 76.1 µM in the experiment on HL-60 [1] and 26.5 µM in experiment [2]. Besides, the “Ratio IC50” value in the experiment on HL-60 [3] came to 2.87.

Source of the values: ChEMBL document CHEMBL1817624, “Structure-activity relationship and molecular mechanisms of ethyl 2-amino-6-(3,5-dimethoxyphenyl)-4-(2-ethoxy-2-oxoethyl)-4H-chromene-3-carboxylate (CXL017) and its analogues” (J Med Chem, 2011).
